# Experiments:
# Type in all cases: functional
# Rhizoctonia solani = assay: Fungicidal activity against Rhizoctonia solani at 50 ug/ml by growth inhibition method; conditions: read-out: GI
# In short: (§1)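 Mycelial growth inhibition on potato dextrose agar. The panel covered Alternaria solani, Botrytis cinerea, Cercospora arachidicola, C. beticola, Colletotrichum lagenarium, Fusarium oxysporum, Gibberella zeae, Puccinia triticina, Phytophthora infestans, Physalospora piricola, Pellicularia sasakii and Rhizoctonia solani.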
# Puccinia triticina = assay: Fungicidal activity against Puccinia triticina at 50 ug/ml by growth inhibition method; conditions: read-out: GI; in short: as §1
# Thanatephorus cucumeris = assay: Fungicidal activity against Thanatephorus cucumeris at 50 ug/ml by growth inhibition method; conditions: read-out: GI; in short: as §1
# [1] = test system: Botryosphaeria berengeriana; assay: Fungicidal activity against Botryosphaeria berengeriana at 50 ug/ml by growth inhibition method; conditions: read-out: GI; in short: as §1
# Phytophthora infestans = assay: Fungicidal activity against Phytophthora infestans at 50 ug/ml by growth inhibition method; conditions: read-out: GI; in short: as §1
# Fusarium graminearum = assay: Fungicidal activity against Fusarium graminearum at 50 ug/ml by growth inhibition method; conditions: read-out: GI; in short: as §1
# Colletotrichum lagenaria = assay: Fungicidal activity against Colletotrichum lagenaria at 50 ug/ml by growth inhibition method; conditions: read-out: GI; in short: as §1
# Cercospora beticola = assay: Fungicidal activity against Cercospora beticola at 50 ug/ml by growth inhibition method; conditions: read-out: GI; in short: as §1
# Mycosphaerella arachidis = assay: Fungicidal activity against Mycosphaerella arachidis at 50 ug/ml by growth inhibition method; conditions: read-out: GI; in short: as §1
# Alternaria solani = assay: Fungicidal activity against Alternaria solani at 50 ug/ml by growth inhibition method; conditions: read-out: GI; in short: as §1
# Tobacco mosaic virus [2] = assay: In vitro antiviral activity against Tobacco mosaic virus (TMV) infected tobacco leaves at 100 ug/ml
# Tobacco mosaic virus [3] = assay: In vitro antiviral activity against Tobacco mosaic virus (TMV) infected tobacco leaves at 500 ug/ml
Structure (SMILES),inhibition of growth at 50 µg/mL (Rhizoctonia solani),inhibition of growth at 50 µg/mL (Puccinia triticina),inhibition of growth at 50 µg/mL (Thanatephorus cucumeris),inhibition of growth at 50 µg/mL [1],inhibition of growth at 50 µg/mL (Phytophthora infestans),inhibition of growth at 50 µg/mL (Fusarium graminearum),inhibition of growth at 50 µg/mL (Colletotrichum lagenaria),inhibition of growth at 50 µg/mL (Cercospora beticola),inhibition of growth at 50 µg/mL (Mycosphaerella arachidis),inhibition of growth at 50 µg/mL (Alternaria solani),inhibition at 100 µg/mL (Tobacco mosaic virus [2]),inhibition at 500 µg/mL (Tobacco mosaic virus [3])
Cc1ccc(N(C(=O)c2nnsc2C)C(C(=O)NC2CCCCC2)c2ccc(Cl)cc2)cc1F (stereo not drawn),22%,0%,0%,0%,6%,0%,0%,13%,18%,0%,8%,14%
Cc1ccc(N(C(=O)c2nnsc2C)C(C(=O)NC2CCCCC2)c2ccccc2Cl)cc1F (stereo not drawn),22%,0%,0%,0%,25%,45%,0%,0%,0%,0%,16%,53%
Cc1ccc(N(C(=O)c2nnsc2C)C(C(=O)NC2CCCCC2)c2cccc(F)c2)cc1F (stereo not drawn),2%,0%,11%,8%,44%,9%,43%,25%,27%,50%,52%,30%
Cc1ccc(N(C(=O)c2nnsc2C)C(C(=O)NC2CCCCC2)c2ccccc2F)cc1F (stereo not drawn),59%,0%,0%,0%,50%,73%,57%,25%,55%,63%,33%,58%
Cc1ccc(N(C(=O)c2nnsc2C)C(C(=O)NC2CCCCC2)c2ccc(C(F)(F)F)cc2)cc1F (stereo not drawn),22%,0%,0%,0%,0%,9%,14%,0%,0%,0%,27%,36%
Cc1ccc(N(C(=O)c2nnsc2C)C(C(=O)NC2CCCCC2)c2cccc(C(F)(F)F)c2)cc1F (stereo not drawn),22%,0%,13%,0%,25%,14%,29%,25%,27%,25%,35%,72%
Cc1ccc(N(C(=O)c2nnsc2C)C(C(=O)NC2CCCCC2)c2ccccc2C(F)(F)F)cc1F (stereo not drawn),4%,0%,0%,0%,25%,0%,14%,25%,0%,44%,31%,20%
Cc1ccc(C(C(=O)NC2CCCCC2)N(C(=O)c2nnsc2C)c2ccc(C)c(F)c2)cc1 (stereo not drawn),2%,0%,15%,8%,25%,0%,14%,25%,27%,0%,21%,53%
Cc1ccc(N(C(=O)c2nnsc2C)C(C(=O)NC2CCCCC2)c2ccccc2C)cc1F (stereo not drawn),22%,0%,0%,0%,44%,0%,29%,25%,0%,38%,13%,35%
